Bioassay records deposited in PubChem by Sanford-Burnham Center for Chemical Genomics.
Rows were chosen to be rich in hits. Some 0.79% of all compounds tested hit in one or more screens of this group.
hIAP block = blocks human intestinal alkaline phosphatase. inhibition, % at 10 µM. AID 2544. purified IAP, CDP-Star luminescence, 30 min. 330,000 tested, 0.12% active;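 active = inhibition reaching a set limit with compound at 10 µM in the primary screen, cut at about 35% in these data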
Target sequence (P09923 whole entry, looked up): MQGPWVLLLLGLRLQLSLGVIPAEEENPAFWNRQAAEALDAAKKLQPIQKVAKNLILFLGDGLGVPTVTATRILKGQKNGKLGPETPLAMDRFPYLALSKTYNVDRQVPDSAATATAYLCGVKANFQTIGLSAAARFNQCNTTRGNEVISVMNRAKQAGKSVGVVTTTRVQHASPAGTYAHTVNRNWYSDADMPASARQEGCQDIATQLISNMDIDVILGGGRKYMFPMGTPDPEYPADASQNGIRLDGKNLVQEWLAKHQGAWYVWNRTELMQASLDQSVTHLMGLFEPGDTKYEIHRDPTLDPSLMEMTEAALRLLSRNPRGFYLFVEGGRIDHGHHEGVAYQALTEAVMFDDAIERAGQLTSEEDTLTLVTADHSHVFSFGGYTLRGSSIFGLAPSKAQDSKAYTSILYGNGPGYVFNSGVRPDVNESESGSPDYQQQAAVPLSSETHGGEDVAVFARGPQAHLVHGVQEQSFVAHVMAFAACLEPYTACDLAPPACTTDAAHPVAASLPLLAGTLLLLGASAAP
hIAP activ = human IAP activation; activation factor at 10 µM; purified human IAP, CDP-Star luminescence, 30 min; hits give high values; 1 = vehicle-only enzyme, 0 = enzyme-free background; AID 2524; P09923; 330,000 tested, 0.16% active;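 active = activation factor of the enzyme at least 2-fold when tested at 20 µM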
mIAP block = mouse IAP inhibition; purified mouse IAP, CDP-Star luminescence, 30 min; inhibition, % at 10 µM; 330,000 tested, 0.2% active; AID 2806;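 active = inhibition of at least 40% at 10 µM in the primary screen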
mIAP act = increases mouse intestinal alkaline phosphatase activity; muIAP, CDP-Star luminescence, 30 min; hits give high values; 1 = vehicle-only enzyme signal, 0 = enzyme-free wells; activation factor at 10 µM; 330,000 tested, 0.24% active; AID 2805;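 active = activation factor of at least 2 at 20 µM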
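also added = chemiluminescent substrate CDP-Star | test system = mouse IAP enzyme | signal = chemiluminescence readout | compound = DMSO-dissolved test compounds | incubation = 30 min at room temperature | benchmarks = DMSO wells, no-enzyme wells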
bIAP inh = blocks bovine intestinal alkaline phosphatase activity; 190,000 tested, under 10 active; purified bovine IAP, CDP-star luminescence, 30 min; inhibition, % at 20 µM; AID 1019;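 active = over 50% inhibition of intestinal alkaline phosphatase at 20 µM in the single-dose screen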
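System: Purified bovine intestinal alkaline phosphatase (IAP) enzyme | Input: IAP diluted 1/65,000,000 in the well | Also added: CDP-star chemiluminescent phosphatase substrate, 30 µM final | Dosing: 20 µM single dose | Times: Enzyme reaction for 30 min at room temperature | Detection: Luminescence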
bIAP act = increases bovine intestinal alkaline phosphatase activity; purified bovine IAP, CDP-star luminescence, 30 min; hits give high values; fold of DMSO-control signal, blank-subtracted; activation factor at 20 µM; 200,000 tested, 0.17% active; AID 1016;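 active = activation factor of 2 or more at 20 µM, a signal rise over negative controls twice the positive control's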
mIAP inh conf = mouse IAP inhibition confirmation. shares compounds with mIAP block. purified mouse IAP, CDP-Star luminescence, 30 min. inhibition, % at 10 µM. 11,000 tested, 4.7% active. AID 434971;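 active = inhibition of at least 40% at 10 µM in either of the two replicates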
Each line names hits and unclear results; the compound was inactive in the other large screens (follow-up assays come after a bar, where shown).

O=C(N/N=C/c1ccc([N+](=O)[O-])o1)c1cc2ccccc2o1	mIAP block 40.0 (no result: bIAP inh, bIAP act) | mIAP inh conf 58.9
COc1ccc(CCNC(=O)C2CCCN(c3ncnc4c3nc3n4CCCCC3)C2)c(OC)c1 (configuration not stated)	none (no result: bIAP inh, bIAP act)
COc1cc(/C=C2\N=C3CCCCCN3C2=O)ccc1O	none (no result: bIAP inh)
CCCN1C(=O)c2ccc(C(=O)Nc3nccs3)cc2C1=O	none
CCCCn1c(N)c(N(CC(C)C)C(=O)CSc2ccccc2C)c(=O)[nH]c1=O	none (no result: bIAP inh, bIAP act)
O=C(COc1ccc(S(=O)(=O)N2CCOCC2)cc1)Nc1cccc([N+](=O)[O-])c1	none (no result: bIAP inh, bIAP act)
CC(C)Nc1nc(-c2ccncc2)nc(-c2ccccc2)c1C#N	none (no result: bIAP inh, bIAP act)
Fc1cccc2sc(Nc3nnc(-c4ccccc4)o3)nc12	none | mIAP inh conf 37.5
O=C1NN(c2cccc(Br)c2)C(=O)/C1=C/c1ccc(-c2cc([N+](=O)[O-])ccc2O)o1	mIAP block 45 (no result: bIAP inh, bIAP act) | mIAP inh conf 47
CCC(=O)OCCNc1cc(SCCC(=O)OC)c2nonc2c1[N+](=O)[O-]	none
Cc1sc(-n2c(C)cc(/C=C3\SC(=S)NC3=O)c2C)c(C#N)c1C	mIAP block 49.8 | mIAP inh conf 63.9
COc1ccc(NC(=O)CN(C)C(=O)c2cccc(S(=O)(=O)N3CCCc4ccccc43)c2)cc1	none (no result: bIAP inh, bIAP act)
O=C(c1cccs1)[C@@H]1[C@@H]2C(=O)N(Cc3ccc4c(c3)OCO4)C(=O)[C@@H]2C2c3ccccc3C=CN21 (some centres not stated)	mIAP block 46 | mIAP inh conf 43
O=C(O)c1cc(S(=O)(=O)Nc2ccc3oc(=O)sc3c2)ccc1O	mIAP block 65.3 | mIAP inh conf 72.1
O=C(/C=C/c1ccco1)NC(=S)NNC(=O)c1ccco1	mIAP block 49.2 | mIAP inh conf 54.3
CC/C(C)=N/Nc1nc2c(c(=O)[nH]c(=O)n2C)n1CCc1ccccc1	mIAP block 41.0 | mIAP inh conf 46.7
CC(=O)NC(=S)Nc1ccc(NC(=S)NC(=O)/C=C/c2ccco2)cc1	none (no result: bIAP inh, bIAP act)
O=C(CN1CCN(C(=O)c2ccco2)CC1)Nc1ccccc1	none (no result: bIAP inh, bIAP act)
O=C(Nc1ccccc1C(=O)O)C1=NN=CC1	none (no result: bIAP inh, bIAP act)
O=C(Nc1cccc(F)c1)c1ccc(-c2ccccc2C(F)(F)F)o1	none (no result: hIAP block, hIAP activ, mIAP block, mIAP act)
O=C(N1CCCC1)C12CC3CC(CC(Cl)(C3)C1)C2	none (no result: bIAP inh, bIAP act)
COc1cccc(N2CCN(C(=O)c3cc(-c4ccccc4)nc4c3cnn4C(C)C)CC2)c1	none (no result: bIAP inh, bIAP act)
O=C(Nc1nc(-c2ccccc2)cs1)Nc1ccc(F)cc1F	none
O=C1/C(=C\c2ccco2)SC(=S)N1C1CCCCC1	mIAP block 40.2 (no result: bIAP inh, bIAP act) | mIAP inh conf 51.7
Cc1cccc(NC(=S)NC2CC3CCCC(C2)N3CC(C)C)c1 (configuration not stated)	mIAP act 2.54 | mIAP inh conf inactive
Cc1cc(O)c(C=O)c2c1C(=O)Oc1c(CO)c(O)c3c(c1O2)C(O)OC3=O (configuration not stated)	mIAP block 87 | mIAP inh conf 62
COc1ccc(-c2csc(NC(=O)CCN3C(=O)C4CC=CCC4C3=O)n2)cc1OC (configuration not stated)	none (no result: bIAP inh, bIAP act)
COc1ccc(C2CC(c3ccccc3F)=NN2c2ccc(S(N)(=O)=O)cc2)cc1 (configuration not stated)	mIAP act 2.1 (no result: hIAP block, hIAP activ, bIAP inh, bIAP act) | mIAP inh conf inactive
Cc1nc(NC(=O)c2ccccc2)sc1-c1csc(NCc2ccco2)n1	mIAP block 44 | mIAP inh conf 56
COc1cc2c(cc1OC)C1=C(C#N)CC/C(=N\S(=O)(=O)c3ccccc3)N1CC2	none
Cc1nc(S/C(=C/c2ccc(-c3ccc(C(=O)O)cc3)o2)C(=O)O)n[nH]1	mIAP block 45.2 (no result: bIAP inh, bIAP act) | mIAP inh conf 44.9
COc1cccc(NC(=O)NCCCCc2ccccc2)c1	mIAP act 2.3 (no result: bIAP inh, bIAP act) | mIAP inh conf inactive
CCN(CC)C(=O)C1CCCN(Cc2ccc3ccccc3c2)C1 (configuration not stated)	none (no result: bIAP inh, bIAP act)
C[C@H](CO)N1C[C@H](C)[C@@H](CN(C)C(=O)Nc2ccc(C(F)(F)F)cc2)Oc2ccc(NC(=O)Nc3ccc(C(F)(F)F)cc3)cc2C1=O	none (no result: bIAP inh, bIAP act)
O=C(/C=C/c1ccco1)NC(=S)Nc1ccc(C(=O)O)cc1	mIAP block 43.4 (no result: bIAP inh, bIAP act) | mIAP inh conf 66.7
CC(NC(=O)Nc1ccc(Cl)cc1)c1ccccc1 (configuration not stated)	mIAP act 3.28 (no result: bIAP inh, bIAP act) | mIAP inh conf inactive
CCCNC(=O)C1CC(c2ccccc2C(F)(F)F)=NO1 (configuration not stated)	none (no result: bIAP inh, bIAP act)
CC(C)Oc1cccc(C(=O)NC(=S)Nc2cccc(NC(=O)c3ccccc3Cl)c2)c1	none
NS(=O)(=O)c1ccc(CCNC(=O)C(c2ccccc2)c2ccccc2)cc1	none (no result: bIAP inh, bIAP act)
CCOC(=O)c1ccc(NC(=O)NCCc2ccccc2OC)cc1	mIAP act 2.82 | mIAP inh conf inactive
C(=Nc1cccc2c(N=Cc3ccco3)cccc12)c1ccco1	mIAP block 48.0 | mIAP inh conf 40.8
CC(=O)c1ccc(S(=O)(=O)N(C)CC(=O)N2CCCCCC2)cc1	none (no result: bIAP inh, bIAP act)
COc1ccccc1[C@H]1C(c2ccccc2)=NN(c2ccccc2)[C@@H]1CO	mIAP act 2.2 (no result: hIAP block, hIAP activ, bIAP inh, bIAP act) | mIAP inh conf inactive
COc1cc(C(CC(=O)Nc2ccccn2)N2Cc3ccccc3C2=O)cc(OC)c1OC (configuration not stated)	none (no result: bIAP inh, bIAP act)
CCOC(=O)C1CCN(C(=O)c2ccc(S(=O)(=O)Nc3ccccc3Cl)cc2)CC1	none (no result: bIAP inh, bIAP act)
COc1ccc(C(=O)NNC2=Nc3cccc4cccc2c34)cc1	none
Cc1cccnc1NC(=O)c1cccc(NC(=O)CC2SC(N3CCCCC3)=NC2=O)c1 (configuration not stated)	none (no result: bIAP inh, bIAP act)
